Screening data as filed in PubChem.
Bfl-1 A1 inh = inhibitors of the anti-apoptotic protein A1, read as caspase activation; caspase activation, % (test concentration not listed); 0.066% of 330,000 active; MEF A1-2A-BIM cells, Caspase-Glo 3/7 luminescence, 3 h; percent of clofoctol response, vehicle zero;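 active means over half of replicate activation scores above 10%, or exactly half above 10 with the replicate mean above 10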
XBP1 UPR activ = adaptive UPR (XBP1) activation. activation, % at 20 µM. AID 463104. 0.33% of 330,000 active. CHO-XBP1 luciferase reporter, IRE1-XBP1 UPR activation, luminescence; percent of tunicamycin response, DMSO as zero;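 active means versus positive control, 20 µM dose yields 30% or more activation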
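Material – CHO cell line with stable XBP1 luciferase reporter · Buffer or medium – F12 plus 10% FBS · Compound – single point, 20 µM final compound, 1% DMSO · Schedule – 16-18 h cell attachment at 37 °C, then 6 h compound exposure · Signal – Steady-Glo luminescence read · Benchmarks – high control tunicamycin 10 µg/mL final, low control DMSO vehicle only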
CHOP inhibitor = inhibitors of CHOP induction in ER stress response. CHO-K1 CHOP-promoter luciferase, tunicamycin-induced, 15-18 h. inhibition, % at 10 µM. 3.8% of 220,000 active;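 active means compounds that reduced the stress-induced luciferase reporter signal by more than about 70% of percent inhibition, limit read from the data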
UPR CHOP act = activators of apoptotic arm of unfolded protein response (CHOP); activation, % at 10 µM; AID 449763; 0.34% of 330,000 active; CHO-CHOP luciferase reporter, UPR activation, luminescence; percent of tunicamycin response over DMSO baseline;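 active means at 10 µM dose, activation of 40% or more, normalized to positive control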
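Assay system: CHO cells with stable CHOP pathway luciferase reporter; Buffer or medium: F12 plus 10% serum; Times: 16-18 h cell attachment, then 6 h compound exposure, 37 °C; Signal: luciferase luminescence; Read-out basis: percent activation relative to tunicamycin control; Control set: tunicamycin high control, DMSO low control.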
Each line names hits and unclear results; the compound was inactive in the other large screens. This excerpt belongs to a sample that is enriched for hits.

Cc1ccc(NC(=O)Cn2cncc2-c2ccc([N+](=O)[O-])cc2)cc1C	CHOP inhibitor 81
CCOC(=O)c1csc(NC(=O)COc2ccc(Cl)cc2Cl)n1	CHOP inhibitor 71.2
O=S(=O)(c1ccc(Cl)cc1)N1c2ccccc2Oc2nc3ccccc3nc21	none
COc1ccc(-n2c(C)cc(C3=NNC(=NC4CC4)SC3)c2C)cc1	none (no result: Bfl-1 A1 inh, XBP1 UPR activ, UPR CHOP act)
Nc1ccc(OC(=O)Nc2ccc(O)cc2)cc1	CHOP inhibitor 81.5
COC(=O)c1ccc(COC(=O)c2ccc(N(C)C)cc2)cc1	CHOP inhibitor 80
Cn1nc(N2CCN(S(=O)(=O)c3ccccc3)CC2)c(=O)n(C)c1=O	none (no result: CHOP inhibitor)
O=C(c1cccc(F)c1)N1CCN(C(=O)c2cc(-c3ccc(Cl)cc3Cl)on2)CC1	CHOP inhibitor 74
O=C(N/N=C/c1cccc(C(F)(F)F)c1)C1CCN(c2ncc(C(F)(F)F)cc2Cl)CC1	CHOP inhibitor 83.2
Cc1ccc(NC(=O)c2c(C(F)(F)F)nn(C)c2SCc2cccc(C(F)(F)F)c2)cc1C	none
O=C(N/N=C/c1cc(Cl)ccc1O)c1ccc(Br)cc1	CHOP inhibitor 80 (no result: XBP1 UPR activ, UPR CHOP act)
COc1ccc(-c2nn(-c3ccccc3)cc2/C=C/C(=O)OCC(=O)Nc2ccc(C#N)cc2)cc1	none
CC1/C(=N/O)CC(c2ccccc2)N(C)C1c1ccccc1 (stereo not drawn)	CHOP inhibitor 93.4
COc1cc(NC(=O)CSc2nc(=O)n(CCN3CCOCC3)c3c2CCCC3)cc(OC)c1	none (no result: CHOP inhibitor)
CC1(c2ccccc2)NC(=O)N(CC(=O)Nc2ccccc2C(=O)NC2CC2)C1=O (stereo not drawn)	none (no result: CHOP inhibitor)
O=c1c(Cl)c(N2CCCCC2)cnn1-c1nc2ccccc2[nH]1	none
O=C(Nc1nnc(-c2ccc3c(c2)CCCC3)o1)c1ccc(Cl)cc1Cl	CHOP inhibitor 98
COc1ccc(-c2sc3ccccc3c2-c2ccc(OCCN3CCCCC3)cc2)cc1	none (no result: CHOP inhibitor)
COc1ccc(C)cc1Nc1nc(N)c2cc(OC)c(OC)cc2n1	none (no result: CHOP inhibitor)
CC(C)(C)c1ccc(COC(=O)Nc2ccc(F)cc2)cc1	CHOP inhibitor 77
ClCc1nnc(-c2cc3c(s2)CCCC3)o1	none (no result: Bfl-1 A1 inh, XBP1 UPR activ, UPR CHOP act)
Cc1cc(C)nc(SCc2nnc(SCC(=O)Nc3ccc(Cl)c(C(F)(F)F)c3)o2)n1	CHOP inhibitor 75
Oc1ccc(N=Nc2nc(-c3ccccc3)c(-c3ccccc3)[nH]2)cc1	CHOP inhibitor 92
O=C(Cn1nnc(-c2cccc(C(F)(F)F)c2)n1)NC(=O)NCc1ccco1	CHOP inhibitor 90
CCOc1ccc(OCC)c(NC(=O)CSc2nc3cccnc3n2C)c1	none
CCOCc1c(C(=O)Nc2ccccc2N2CCN(C)CC2)oc2ccccc12	none (no result: Bfl-1 A1 inh, CHOP inhibitor)
CCSc1nc2c([nH]c3ccccc32)c(=O)n1C	CHOP inhibitor 77
CCOC(=O)c1nn(-c2ccc(C)cc2)c(=O)cc1OCC(=O)Nc1ccc(OC)cc1	none (no result: CHOP inhibitor)
CC(C)CCn1c(SCCc2ccccc2)nc2c1c(=O)[nH]c(=O)n2C	CHOP inhibitor 74.7
COc1ccc(Cn2c(-c3ccccc3)nc3c(c(=O)c4ccccc4n3C)c2=O)cc1	none
CCOC(=O)c1sc(NC(=O)CSc2n[nH]c(-c3ccc(Cl)cc3Cl)n2)c(C#N)c1C	CHOP inhibitor 75
O=c1ccc2cc(S(=O)(=O)N3CCN(c4ccccc4)CC3)ccc2[nH]1	none (no result: CHOP inhibitor)
COc1ccc(NC(=O)Nc2cccc3c2O[C@H](CN(C)Cc2ccc(-c4ccccc4)cc2)[C@@H](C)CN([C@H](C)CO)C3=O)cc1	none (no result: CHOP inhibitor)
CCc1ccc(OCC(=O)N/N=C(\C)c2ccccc2OC(F)F)cc1	none
Fc1ccc(Nc2nc(-c3ccncc3)nc3ccccc23)cc1	CHOP inhibitor 90
O=C1c2ccc3c4c(ccc(c24)C(=O)N1c1cccc(O)c1)CC3	CHOP inhibitor 93
CCCCc1c(O)nc(SCC(=O)O)[nH]c1=O	none
Cc1ccc(Cn2nc(-c3ccccc3)nc2-c2ccccc2)cc1	CHOP inhibitor 75
Cc1ccc(SCC(=O)OCC(=O)N(CC(C)C)c2c(N)n(Cc3ccccc3)c(=O)[nH]c2=O)c(C)c1	none (no result: CHOP inhibitor)
N#Cc1cc(-c2ccccc2)nc(Oc2ccc(Cl)cc2)n1	CHOP inhibitor 71
